# FN deposit inh = inhibitors of fibronectin matrix deposition, primary screen, AH1F cells, Alexa488-fibronectin fluorescence, plate reader; inhibition, % at 12.6 µM; hit rate 0.086% among 350,000; AH1F fibroblasts, overnight;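 active = mean inhibition across replicates of 30% or more, regardless of how many single replicates reach that level; inconclusive = mean under 30% yet at least half of replicates reach 30%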;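 note: positive control wells lacked labelled fibronectin entirely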
#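 Assay system: AH1F fibroblast monolayer, labelled fibronectin deposition. Amount: 10000 cells per well. Also added: labelled fibronectin 24 nM. Compound: single-point pinned compound. Incubation: cell attachment 1 h, compound and FN exposure overnight. Detection: fluorescence after three HBSS washes, excitation 485 nm, emission 525 nm. Read-out: inhibition of fibronectin deposition signal.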
# Casp6 inh = human caspase-6 inhibitors, primary screen, biochemical, VEID-R110 fluorescence, single point, set 2; purified caspase-6, Z-VEID-R110 cleavage fluorescence; P55212; inhibition, % at 12.5 µM; AID 686996, 2013; hit rate 0.53% among 350,000;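 active = mean inhibition across replicates at least about 35%, with every replicate also reaching that limit, limit read from the data; inconclusive = only one of the two criteria met; inactive = neither criterion met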;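 note: 0% = median of neutral control wells and 100% = no fluorescence left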
# Target sequence (P55212 24-179 limits assumed): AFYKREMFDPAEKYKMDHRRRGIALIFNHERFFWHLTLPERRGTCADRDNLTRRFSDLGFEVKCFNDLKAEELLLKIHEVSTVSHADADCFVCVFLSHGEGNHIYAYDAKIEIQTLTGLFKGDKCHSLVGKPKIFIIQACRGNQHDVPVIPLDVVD
# Target sequence (P55212 194-293 limits assumed): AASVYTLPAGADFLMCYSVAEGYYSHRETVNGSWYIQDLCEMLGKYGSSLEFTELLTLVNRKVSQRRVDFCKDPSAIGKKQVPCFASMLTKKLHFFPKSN
# CaV13 ICDI inh = Primary screen for inhibitors of IQ motif and Ca2+-dependent inactivation inhibitor domain binding in CACNA1D, Förster resonance energy transfer in living cells, … | hit rate 0.098% among 340,000 | HEK cells, CFP/YFP FRET ICDI-IQ, plate reader, 10 min; percent FRET-ratio fall versus neutral wells | inhibition, % at 12.3 µM;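 active = mean replicate inhibition of at least 30% and at least 1% of replicates passing that level; inconclusive = only one of the two criteria is met; inactive = neither criterion is met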;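 note: 0% = median of the neutral control wells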
# DENV2 CPE = inhibitors of DENV2 cytopathic effect, primary screen, cell-based, plate reader, single concentration. AID 651640, 2012. DENV2-infected cells, cytopathic effect rescue. CPE inhibition, % at 9.99 µM. hit rate 1.7% among 350,000; in the data active = CPE inhibition above about 20%, passing the limit was not always enough; inconclusive = no clear call, values can overlap the other calls; tested in BHK-21 cells;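 note: 0% = median of neutral control wells and 100% = median of positive control wells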
# Xi reactivation = activators of inactive X chromosome reactivation, primary screen, imaging, XiGFP fibroblasts, GFP high-content imaging, set 2; activation, % at 7.58 µM; hit rate 0.055% among 360,000; AID 743238, 2013; XiGFP mouse fibroblasts, % GFP-positive cells imaging, 3 d; cells co-treated with 5-aza-dC sensitizer; scaled so ellipticine positive control = 100%;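 active = mean normalized replicate activation at least 10% and every replicate at or above 10%; inconclusive = only one of the two criteria met; inactive = mean below 10% and not all replicates reach 10%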;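 note: 0% = median of on-plate neutral control wells and 100% = ellipticine 6 µM median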
#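 System: XiGFP fibroblasts, SV40-immortalized. Medium: DMEM plus 5-aza-dC sensitizer. Doses: single point. Timing: 3 d treatment, 15 min room-temperature fixation. Control set: ellipticine 6 µM.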
# Numbers without * were called inactive; ? = inconclusive; . = no result given. The list is not random: actives were taken first. Their share in the collection is about 2%.
SMILES,FN deposit inh,Casp6 inh,CaV13 ICDI inh,DENV2 CPE,Xi reactivation
CC(C)NC(=O)N(C)C[C@H]1Oc2ncccc2C(=O)N(C)C[C@H]1C,-4.9,.,.,.,0.3
CN1CCN(C(=O)c2cc3sc4ccccc4c3s2)CC1,-4.9,-0.3,-5.8,43.4*,-0.1
O=C(NCCc1ccc(F)cc1)c1coc(=O)c(Br)c1,16.5,-0.1,-20.8,1.4,-0.1
COc1ccc(S(=O)(=O)Nc2ccc3c(c2)C(=O)N([C@@H](C)CO)C[C@@H](C)[C@@H](CN(C)Cc2ccc(C(F)(F)F)cc2)O3)cc1,.,1.6,.,7.2,-0.4
CS(=O)(=O)N1N=C(c2ccco2)CC1c1ccco1 (stereo not drawn),-0.9,62.3*,-20.2,6.6,0.1
C[C@@H]1CCCCO[C@H](CN(C)S(=O)(=O)c2ccc(F)cc2)[C@@H](C)CN([C@H](C)CO)C(=O)c2cc(NC(=O)CCCN(C)C)ccc2O1,-15.0,0.2,.,34.3*,0.5
Cc1ccc(S(=O)(=O)Nc2ccc3c(c2)C(=O)N([C@H](C)CO)C[C@@H](C)[C@H](CN(C)S(C)(=O)=O)OCCCC[C@@H](C)O3)cc1,2.0,-3.3,.,36.0*,0.1
C[C@@H]1CN([C@@H](C)CO)C(=O)c2cc(Br)cnc2O[C@@H]1CN(C)C(=O)c1ccccn1,26.4,0.6,.,3.5,-0.6
CC(C)NC(=O)Nc1ccc2c(c1)C(=O)N([C@H](C)CO)C[C@@H](C)[C@@H](CN(C)C(=O)NC1CCCCC1)OCCCC[C@H](C)O2,.,1.4,.,3.0,0.0
O=C(C[C@@H]1CC[C@H](NC(=O)Nc2ccc3c(c2)OCO3)[C@@H](CO)O1)NCCCN1CCOCC1,11.0,-4.4,.,-4.0,-0.5
O=C(Nc1cc(F)ccc1F)N1CCCCN2[C@H](CO)[C@H](c3ccc(C4=CCCCC4)cc3)[C@H]2C1,-3.5,.,.,.,0.0
C[C@H](CO)N1C[C@H](C)[C@@H](CN(C)C)Oc2ccc(NC(=O)Nc3cccc4ccccc34)cc2CC1=O,.,-0.9,.,38.8*,-1.4
O=S(=O)(N[C@H]1CC[C@@H](CCn2cc(-c3cccc(F)c3)nn2)O[C@H]1CO)c1ccc(Cl)cc1,.,2.2,.,9.4,-0.4
O=C(CC1CC1)N1CC(=O)N2[C@@H](CO)[C@@H](c3ccc(C#Cc4cccc(F)c4)cc3)[C@@H]2C1,3.5,3.0,.,28.6*,0.0
O=C(c1ccncc1)N1CC2(C1)[C@H](c1ccccc1)[C@@H](CO)N2CC1CCOCC1,-4.6,2.5,.,73.4*,0.2
C[C@@H]1CN([C@@H](C)CO)C(=O)c2cc(NS(=O)(=O)c3ccc(F)cc3)ccc2O[C@H]1CN(C)S(=O)(=O)c1cccs1,-9.2,1.9,.,46.2*,0.2
Nc1ccc2cn[nH]c2c1,-5.7,44.0*,-5.6,-2.1,0.3
CCn1c(=NC(=O)CSC(C)=O)sc2cc(OC)ccc21,4.4,0.7,39.5*,9.7,-0.3
C[C@@H]1CN([C@H](C)CO)C(=O)Cc2cc(NC(=O)c3ccncc3)ccc2O[C@@H]1CN(C)C(=O)Nc1ccccc1,.,-0.1,.,?,0.0
Cc1cccc(N2C(=O)N3[C@H](c4ccc(Br)cc4)[C@@H]4C(=O)N(C(C)(C)C)C(=O)[C@@H]4[C@]3(C)C2=O)c1,.,2.9,-4.7,25.7*,0.7
COCCn1c(=NC(=O)CSC(C)=O)sc2cc(OC)ccc21,2.9,0.4,-3.2,-1.5,0.1
CCCC(=O)Nc1ccc2c(c1)C(=O)N(C)[C@H]1CC[C@H](CC(=O)OC)O[C@@H]1CO2,-37.4,1.5,.,-8.7,-0.2
COCC(=O)N(C)C[C@H]1Oc2cc(C3=CCCC3)ccc2S(=O)(=O)N([C@H](C)CO)C[C@@H]1C,.,.,.,?,0.6
COc1cccc(NC(=O)Nc2ccc3c(c2)OC[C@H](C)NC[C@@H](C)[C@H](OC)CN(C)C3=O)c1,-7.0,-6.9,.,22.2*,0.3
